Tests used:
[1] = target: T1, Adenosine receptor A3 (Rattus norvegicus, UniProt P28647); experiment: Displacement of [3H]NECA from recombinant rat adenosine A3 receptor expressed in CHO cell membranes after 3 hrs by microbeta scintillation counting
T1 sequence (P28647 whole entry): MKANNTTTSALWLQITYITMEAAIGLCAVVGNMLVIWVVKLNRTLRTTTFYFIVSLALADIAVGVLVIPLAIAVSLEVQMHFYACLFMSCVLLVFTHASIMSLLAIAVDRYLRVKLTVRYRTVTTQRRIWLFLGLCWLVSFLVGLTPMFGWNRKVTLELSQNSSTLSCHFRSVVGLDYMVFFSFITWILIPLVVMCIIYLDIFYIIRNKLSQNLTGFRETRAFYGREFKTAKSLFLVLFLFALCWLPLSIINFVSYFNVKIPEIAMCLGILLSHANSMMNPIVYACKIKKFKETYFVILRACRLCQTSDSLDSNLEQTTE
Summary of the method: (§1)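 CHO membranes with stable human A1, A2A, A3 or rat A3 (1000g then 100 000g spin, stored -80 °C). Competition: hA1 1 nM [3H]CCPA, nonspecific with 1 mM theophylline; hA2A 10 nM [3H]NECA; hA3 1 nM [3H]HEMADO; rA3 30 nM [3H]NECA; latter three nonspecific with 100 μM R-PIA.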

[2] = target: T2, Adenosine receptor A1 (Homo sapiens) (UniProt P30542); experiment: Agonist activity at recombinant human adenosine A1 receptor expressed in CHO cell membranes assessed as inhibition of forskolin-stimulated adenylyl cyclase activity after 10 mins relative to CCPA; assay type: functional, cell-based
T2 sequence (whole entry): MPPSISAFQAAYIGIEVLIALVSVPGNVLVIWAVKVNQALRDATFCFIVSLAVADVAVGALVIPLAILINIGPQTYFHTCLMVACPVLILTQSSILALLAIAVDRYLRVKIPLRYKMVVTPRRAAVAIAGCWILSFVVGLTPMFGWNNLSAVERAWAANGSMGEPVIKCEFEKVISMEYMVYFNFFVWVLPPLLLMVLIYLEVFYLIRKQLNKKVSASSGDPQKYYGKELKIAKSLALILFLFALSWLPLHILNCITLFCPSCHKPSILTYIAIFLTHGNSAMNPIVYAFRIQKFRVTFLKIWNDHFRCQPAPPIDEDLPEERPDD
Summary of the method: (§2)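 hA1 in CHO cell membranes (single high-speed spin, resuspended in 50 mM Tris/HCl pH 7.4, used immediately); agonist inhibition of forskolin-stimulated adenylyl cyclase; efficacy relative to CCPA as reference full agonist (100%). Geometric means with 95% confidence intervals, n = 3.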

[3] = target: T3, Adenosine receptor A1 (Homo sapiens, UniProt P30542); experiment: Agonist activity at recombinant human adenosine A1 receptor expressed in CHO cell membranes assessed as inhibition of forskolin-stimulated adenylyl cyclase activity after 10 mins in presence of [alpha-32P]ATP; assay type: functional, cell-based; summary of the method: as §2
T3 sequence (P30542 whole entry): T2 sequence (whole entry)

[4] = target: Adenosine receptors; A1 & A3 (Homo sapiens) (UniProt P30542+P0DMS8); experiment: Selectivity ratio of Ki for recombinant human adenosine A3 receptor expressed in CHO cell membranes to Ki for recombinant human adenosine A1 receptor expressed in CHO cell membranes; assay type: cell-based; summary of the method: as §1
[5] = target: T4, Adenosine receptor A2a (Homo sapiens, UniProt P29274); experiment: Agonist activity at recombinant human adenosine A2A receptor expressed in CHO cell membranes assessed as stimulation of adenylyl cyclase activity relative to NECA; assay type: functional, cell-based
Summary of the method: (§3)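 hA2A or hA2B in CHO cell membranes (one high-speed spin, pellet in 50 mM Tris/HCl pH 7.4, used immediately); agonist stimulation of adenylyl cyclase gives EC50; partial agonism judged as efficacy against 100 μM NECA as full agonist. Geometric means, 95% confidence intervals, n = 3.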

[6] = target: T3, Adenosine receptor A1; experiment: Displacement of [3H]CCPA from recombinant human adenosine A1 receptor expressed in CHO cell membranes after 3 hrs by microbeta scintillation counting; summary of the method: as §1
[7] = target: T5, Adenosine receptor A3 (Homo sapiens, UniProt P0DMS8); experiment: Displacement of [3H]HEMADO from recombinant human adenosine […] receptor expressed in CHO cell membranes after 3 hrs by microbeta scintillation counting; summary of the method: as §1
T5 sequence (P0DMS8 whole entry): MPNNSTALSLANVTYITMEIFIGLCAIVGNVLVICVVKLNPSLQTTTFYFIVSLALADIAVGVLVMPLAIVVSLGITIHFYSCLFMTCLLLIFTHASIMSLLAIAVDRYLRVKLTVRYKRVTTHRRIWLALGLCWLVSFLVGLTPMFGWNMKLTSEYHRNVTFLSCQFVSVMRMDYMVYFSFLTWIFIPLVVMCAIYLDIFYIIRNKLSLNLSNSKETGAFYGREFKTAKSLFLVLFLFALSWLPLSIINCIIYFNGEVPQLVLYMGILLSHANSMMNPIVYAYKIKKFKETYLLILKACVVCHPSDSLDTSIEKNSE

[8] = species on record: Homo sapiens; experiment: Selectivity ratio of Ki for recombinant human adenosine A2A receptor expressed in CHO cell membranes to Ki for recombinant human adenosine A3 receptor expressed in CHO cell membranes; assay type: cell-based; summary of the method: as §1
[9] = target: T4, Adenosine receptor A2a; experiment: Displacement of [3H]NECA from recombinant human adenosine A2A receptor expressed in CHO cell membranes after 3 hrs by microbeta scintillation counting; summary of the method: as §1
[10] = species on record: Homo sapiens; experiment: Selectivity ratio of Ki for recombinant human adenosine A2A receptor expressed in CHO cell membranes to Ki for recombinant human adenosine A1 receptor expressed in CHO cell membranes; assay type: cell-based; summary of the method: as §1
[11] = target: T5, Adenosine receptor A3; experiment: Antagonist activity at recombinant human adenosine A3 receptor expressed in CHO cell membranes assessed as reversal of NECA-mediated inhibition of adenylyl cyclase activity after 10 mins by [alpha-32P]ATP assay; assay type: functional, cell-based
[12] = target: T6, Adenosine receptor A2b (Homo sapiens, UniProt P29275); experiment: Agonist activity at recombinant human adenosine A2B receptor expressed in CHO cell membranes assessed as stimulation of adenylyl cyclase activity by [alpha-32P]ATP assay; assay type: functional, cell-based; summary of the method: as §3
T6 sequence (P29275 whole entry): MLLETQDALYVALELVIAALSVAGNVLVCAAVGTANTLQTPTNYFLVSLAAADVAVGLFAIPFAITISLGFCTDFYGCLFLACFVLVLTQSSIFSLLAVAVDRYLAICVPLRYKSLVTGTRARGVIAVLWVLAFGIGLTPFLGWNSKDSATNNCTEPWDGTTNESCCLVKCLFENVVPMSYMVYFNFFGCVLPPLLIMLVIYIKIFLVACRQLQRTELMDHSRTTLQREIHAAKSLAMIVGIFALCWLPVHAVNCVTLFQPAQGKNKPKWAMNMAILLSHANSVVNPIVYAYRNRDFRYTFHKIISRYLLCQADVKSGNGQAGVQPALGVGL

[13] = target: T7, Adenosine receptor A2b (Homo sapiens) (UniProt P29275); experiment: Agonist activity at recombinant human adenosine A2B receptor expressed in CHO cell membranes assessed as stimulation of adenylyl cyclase activity relative to NECA; assay type: functional, cell-based; summary of the method: as §3
T7 sequence (whole entry): T6 sequence (P29275 whole entry)

[14] = target: T4, Adenosine receptor A2a; experiment: Agonist activity at recombinant human adenosine A2A receptor expressed in CHO cell membranes assessed as stimulation of adenylyl cyclase activity by [alpha-32P]ATP assay; assay type: functional, cell-based; summary of the method: as §3
[15] = Selectivity ratio of Ki for recombinant rat adenosine A3 receptor expressed in CHO cell membranes to Ki for recombinant human adenosine A3 receptor expressed in CHO cell membranes; assay type: cell-based; summary of the method: as §1

T4 sequence (P29274 whole entry): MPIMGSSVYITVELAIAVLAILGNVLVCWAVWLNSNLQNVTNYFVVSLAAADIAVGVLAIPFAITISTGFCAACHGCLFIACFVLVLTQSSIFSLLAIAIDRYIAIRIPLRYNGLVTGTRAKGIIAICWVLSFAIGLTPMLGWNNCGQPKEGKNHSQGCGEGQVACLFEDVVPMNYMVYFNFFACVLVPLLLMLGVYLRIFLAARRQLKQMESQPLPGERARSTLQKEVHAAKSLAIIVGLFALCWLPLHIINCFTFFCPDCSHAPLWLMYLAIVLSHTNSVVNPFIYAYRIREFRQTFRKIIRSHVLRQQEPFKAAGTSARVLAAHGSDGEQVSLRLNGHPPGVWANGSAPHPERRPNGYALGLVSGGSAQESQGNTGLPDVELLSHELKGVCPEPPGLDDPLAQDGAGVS

Row | SMILES | Ki [1] [nM] | Efficacy [2] [%] | EC50 [3] [nM] | Ratio Ki [4] | Efficacy [5] [%] | Ki [6] [nM] | Ki [7] [nM] | Ratio Ki [8] | Ki [9] [nM] | Ratio Ki [10] | EC50 [11] [nM] | EC50 [12] [nM] | Efficacy [13] [%] | EC50 [14] [nM] | Ratio Ki [15]
1 | CCn1nnc([C@H]2O[C@@H](n3cnc4c(Nc5ccc(Cl)cc5F)ncnc43)[C@H](O)[C@@H]2O)n1 | 21.4 |  |  |  |  |  |  |  |  |  |  |  |  |  | 
2 | CCn1nnc([C@H]2O[C@@H](n3cnc4c(NCc5ccc(Cl)cc5F)nc(Cl)nc43)[C@H](O)[C@@H]2O)n1 |  | > 90 | 539 | 0.29 | > 90 | 17.6 | 5.17 | 170 | 881 | 50 | 105 | > 30000 | > 90 | 96.5 | 
3 | CCn1nnc([C@H]2O[C@@H](n3cnc4c(NCc5ccc(Cl)cc5F)ncnc43)C(O)C2O)n1 (single isomer, unassigned) | 22.6 | > 90 | 230 | 1.09 | > 90 | 4.28 | 4.67 | 54 | 252 | 59 | 25.4 | 1290 | > 90 | 40.7 | 4.8
4 | CCn1nnc([C@H]2O[C@@H](n3cnc4c(NC)nc(Cl)nc43)[C@H](O)[C@@H]2O)n1 | 600 |  |  |  |  |  |  |  |  |  |  |  |  |  | 
5 | CCn1nnc([C@H]2O[C@@H](n3cnc4c(NCc5cccc(Br)c5)ncnc43)C(O)C2O)n1 (single isomer, unassigned) | 4.11 | > 90 | 45.1 | 0.4 | > 90 | 0.95 | 0.393 | 61 | 24.5 | 25 | 2.07 | 408 | > 90 | 4.46 | 10
6 | CCn1nnc([C@H]2O[C@@H](n3cnc4c(NCc5ccco5)ncnc43)C(O)C2O)n1 (single isomer, unassigned) | 33.1 | > 90 | 552 | 0.45 | > 90 | 10.7 | 4.85 | 70 | 342 | 32 | 125 | 1930 | > 90 | 54.3 | 6.8
7 | CCn1nnc([C@H]2O[C@@H](n3cnc4c(NC5CC5)nc(Cl)nc43)[C@H](O)[C@@H]2O)n1 |  |  | 7.21 | 0.86 |  | 0.538 | 0.461 | 596 | 274 | 509 to 510 | 14.1 | 677 |  | 21.5 | 

Reference: ChEMBL document CHEMBL4049451, “Exploring the Role of N6-Substituents in Potent Dual Acting 5'-C-Ethyltetrazolyladenosine Derivatives: Synthesis, Binding, Functional Assays, and Antinociceptive Effects in Mice ∇” (J Med Chem, 2017)
